What was measured:
[1] = target: NUAK family SNF1-like kinase 1 (Homo sapiens) (UniProt O60285); experiment: Inhibition of recombinant human ARK5 (2 to end residues) assessed as residual activity at 10 uM using KKKVSRSGLYRSPSMPENLNRPR as substrate incubated for 40 mins in presence of [gamma-33ATP] by scintillation counting based radiometry assay relative to control
[2] = tested on: Mast/stem cell growth factor receptor Kit (Homo sapiens), P10721 [D816H]; experiment: Inhibition of recombinant human C-Kit D816H mutant (544 to end residues) assessed as residual activity at 10 uM poly(Glu, Tyr) 4:1 as substrate incubated 40 mins in presence of [gamma-33ATP] by scintillation counting based radiometry assay relative to control
[3] = tested on: Receptor-type tyrosine-protein kinase FLT3 (Homo sapiens), P36888 [D835Y]; experiment: Inhibition of recombinant human FLT3 D835Y mutant (564 to end residues) assessed as residual activity at 10 uM using EAIYAAPFAKKK as substrate at 40 mins in presence of [gamma-33ATP] by scintillation counting based radiometry assay relative to control
[4] = target: cGMP-dependent protein kinase 1 (Homo sapiens) (UniProt Q13976); experiment: Inhibition of recombinant full-length human PKG1beta assessed as residual activity at 10 uM using RRRLSFAEPG as substrate incubated for 40 mins in presence of [gamma33P]ATP by scintillation counting based radiometry assay relative to control
[5] = target: Testis-specific serine/threonine-protein kinase 2 (Homo sapiens) (UniProt Q96PF2); experiment: Inhibition of recombinant full-length human TSSK2 assessed as residual activity at 10 uM using KKKVSRSGLYRSPSMPENLNRPR as substrate incubated for 40 mins in presence of [gamma33P]ATP by scintillation counting based radiometry assay relative to control
[6] = target: Mitogen-activated protein kinase kinase kinase kinase 4 (Homo sapiens) (UniProt O95819); experiment: Inhibition of recombinant human MAP4K4 (1 to 328 residues) assessed as residual activity at 10 uM using RLGRDKYKTLRQI as substrate incubated for 40 mins in presence of [gamma-33ATP by scintillation counting based radiometry assay relative to control
[7] = target: CDK6/cyclin D3 (Homo sapiens) (UniProt P30281+Q00534); experiment: Inhibition of recombinant full length human CDK6/cyclinD3 assessed as residual activity at 10 uM using histone H1 as substrate incubated for 40 mins in presence of [gamma-33ATP] by scintillation counting based radiometry assay relative to control; type: protein-complex assay
[8] = tested on: Glycogen synthase kinase-3 beta (Homo sapiens), P49841 [UNDEFINED MUTATION]; experiment: Inhibition of human GSK-3beta H350L mutant (2 to end residues) assessed as residual activity at 10 uM using phospho GS2 peptide as substrate after 40 mins by [gamma-33ATP] radiometric assay relative to control
[9] = tested on: Tyrosine-protein kinase ABL1 (Homo sapiens), P00519 [T315I]; experiment: Inhibition of human ABL1 T315I mutant (27 to end residues) assessed as residual activity at 10 uM using EAIYAAPFAKKK as substrate incubated for 40 mins in presence of [gamma-33ATP] by scintillation counting based radiometry assay relative to control
A549 = experiment: Inhibition of hippo signalling protein in human A549 cells cotransfected with CTGF promoter-driven firefly luciferase and CMV promoter-driven renilla luciferase gene assessed as increase in CTGF expression at 10 uM incubated for 24 hrs by dual-luciferase gene assay relative to control
[10] = target: Tau-tubulin kinase 1 (Homo sapiens) (UniProt Q5TCY1); experiment: Inhibition of recombinant human TTBK1 (1 to 479 residues) assessed as residual activity at 10 uM using casein as substrate incubated for 40 mins in presence of [gamma33P]ATP by scintillation counting based radiometry assay relative to control
[11] = tested on: Fibroblast growth factor receptor 1 (Homo sapiens), P11362 [V561M]; experiment: Inhibition of recombinant human FGFR1 V561M mutant (456 to 765 residues) assessed as residual activity at 10 uM using KKKSPGEYVNIEF as substrate at 40 mins in presence of [gamma-33ATP] by scintillation counting based radiometry assay relative to control
[12] = target: Ephrin type-A receptor 8 (Homo sapiens) (UniProt P29322); experiment: Inhibition of recombinant human EphA8 (615 to 911 residues) assessed as residual activity at 10 uM using KTFCGTPEYLAPEVRREPRILSEEEQEMFRDFDYIADWC as substrate at 40 mins in presence of [gamma-33ATP] by scintillation counting based radiometry assay relative to control
[13] = target: cAMP-dependent protein kinase catalytic subunit PRKX (Homo sapiens) (UniProt P51817); experiment: Inhibition of recombinant human full length PrKX assessed as residual activity at 10 uM using RRRLSFAEPG as substrate incubated for 40 mins in presence of [gamma33P]ATP by scintillation counting based radiometry assay relative to control
[14] = target: Proto-oncogene tyrosine-protein kinase receptor Ret (Homo sapiens) (UniProt P07949); experiment: Inhibition of recombinant human Ret (658 to end residues) assessed as residual activity at 10 uM using KKKSPGEYVNIEFG as substrate incubated for 40 mins in presence of [gamma33P]ATP by scintillation counting based radiometry assay relative to control
[15] = target: Serine/threonine-protein kinase TAO1 (Homo sapiens) (UniProt Q7L7X3); experiment: Inhibition of recombinant human TAO1 (1 to 327 residues) assessed as residual activity at 10 uM using myelin basic protein as substrate incubated for 40 mins in presence of [gamma33P]ATP by scintillation counting based radiometry assay relative to control
[16] = target: Activin receptor type-1B (Homo sapiens) (UniProt P36896); experiment: Inhibition of human ALK4 (150 to end residues) assessed as residual activity at 10 uM using casein as substrate incubated for 40 mins in presence of [gamma-33ATP] by scintillation counting based radiometry assay relative to control
[17] = tested on: Mast/stem cell growth factor receptor Kit (Homo sapiens), P10721 [D816V]; experiment: Inhibition of recombinant human C-Kit D816V mutant (544 to end residues) assessed as residual activity at 10 uM poly(Glu, Tyr) 4:1 as substrate incubated 40 mins in presence of [gamma-33ATP] by scintillation counting based radiometry assay relative to control
[18] = target: Muscle, skeletal receptor tyrosine-protein kinase (Homo sapiens) (UniProt O15146); experiment: Inhibition of recombinant human MUSK (530 to end residues) assessed as residual activity at 10 uM using myelin basic protein as substrate measured after 40 mins in presence of [gamma33P]ATP by scintillation counting based radiometry assay relative to control
[19] = target: Serine/threonine-protein kinase 4 (Homo sapiens) (UniProt Q13043); experiment: Inhibition of recombinant full-length human MST1 assessed as residual activity at 10 uM using KKSRGDYMTMQIG as substrate measured after 40 mins in presence of [gamma33P]ATP by scintillation counting based radiometry assay relative to control
Summary of the method: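 Outsourced kinase profiling of MST1 by a commercial service (Eurofins); activity reported as mean ± SEM of 2 replicates.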

Sequence of Activin receptor type-1B (Homo sapiens) (P36896 whole entry): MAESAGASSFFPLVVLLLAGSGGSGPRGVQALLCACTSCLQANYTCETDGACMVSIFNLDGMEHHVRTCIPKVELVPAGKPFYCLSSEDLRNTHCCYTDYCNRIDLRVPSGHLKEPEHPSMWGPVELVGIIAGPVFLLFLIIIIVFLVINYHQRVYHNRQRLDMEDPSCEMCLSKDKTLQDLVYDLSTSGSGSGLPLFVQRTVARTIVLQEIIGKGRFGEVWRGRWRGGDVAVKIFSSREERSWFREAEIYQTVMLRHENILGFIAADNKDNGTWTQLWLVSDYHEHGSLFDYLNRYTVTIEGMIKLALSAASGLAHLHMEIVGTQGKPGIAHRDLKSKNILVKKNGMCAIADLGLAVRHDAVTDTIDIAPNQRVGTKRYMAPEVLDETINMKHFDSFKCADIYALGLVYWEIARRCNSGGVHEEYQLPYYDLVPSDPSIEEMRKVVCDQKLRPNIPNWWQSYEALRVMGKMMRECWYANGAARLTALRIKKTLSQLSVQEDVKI
Sequence of Tau-tubulin kinase 1 (Homo sapiens) (Q5TCY1 whole entry, the tested form may be a part): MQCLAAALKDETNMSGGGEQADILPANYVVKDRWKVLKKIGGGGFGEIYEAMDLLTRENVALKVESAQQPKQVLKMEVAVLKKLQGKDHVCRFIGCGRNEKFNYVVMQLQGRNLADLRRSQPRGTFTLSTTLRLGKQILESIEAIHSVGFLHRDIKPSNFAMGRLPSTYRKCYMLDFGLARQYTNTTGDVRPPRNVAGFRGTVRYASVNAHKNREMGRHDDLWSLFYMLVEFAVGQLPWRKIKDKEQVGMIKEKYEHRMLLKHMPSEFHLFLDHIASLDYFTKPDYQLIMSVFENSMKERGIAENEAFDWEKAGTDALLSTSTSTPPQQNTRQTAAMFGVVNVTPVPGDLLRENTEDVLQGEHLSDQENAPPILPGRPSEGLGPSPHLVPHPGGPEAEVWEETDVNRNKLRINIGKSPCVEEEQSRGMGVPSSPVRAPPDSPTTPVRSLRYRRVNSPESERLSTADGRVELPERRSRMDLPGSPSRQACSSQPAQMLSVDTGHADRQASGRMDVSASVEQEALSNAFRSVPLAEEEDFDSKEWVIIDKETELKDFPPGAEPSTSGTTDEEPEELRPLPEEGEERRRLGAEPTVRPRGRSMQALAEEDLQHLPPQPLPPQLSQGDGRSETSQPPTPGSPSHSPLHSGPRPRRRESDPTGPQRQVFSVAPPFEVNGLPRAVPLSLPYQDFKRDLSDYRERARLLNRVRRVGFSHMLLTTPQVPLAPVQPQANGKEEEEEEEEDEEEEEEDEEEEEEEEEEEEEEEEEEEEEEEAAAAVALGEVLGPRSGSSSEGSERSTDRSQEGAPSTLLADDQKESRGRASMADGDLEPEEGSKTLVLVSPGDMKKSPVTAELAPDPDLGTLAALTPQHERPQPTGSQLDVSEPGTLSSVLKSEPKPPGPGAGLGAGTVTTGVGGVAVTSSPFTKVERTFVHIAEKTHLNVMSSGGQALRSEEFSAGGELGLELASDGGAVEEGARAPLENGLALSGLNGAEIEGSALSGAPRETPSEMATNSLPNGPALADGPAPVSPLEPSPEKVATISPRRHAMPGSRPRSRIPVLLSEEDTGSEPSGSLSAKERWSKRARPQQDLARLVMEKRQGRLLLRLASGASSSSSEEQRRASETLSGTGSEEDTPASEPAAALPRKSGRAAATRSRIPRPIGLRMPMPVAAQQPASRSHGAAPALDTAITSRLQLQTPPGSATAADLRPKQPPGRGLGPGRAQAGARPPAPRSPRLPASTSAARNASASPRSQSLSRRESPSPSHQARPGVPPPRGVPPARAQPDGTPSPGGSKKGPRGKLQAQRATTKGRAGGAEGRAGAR
Sequence of Serine/threonine-protein kinase TAO1 (Homo sapiens) (Q7L7X3 whole entry, the tested form may be a part): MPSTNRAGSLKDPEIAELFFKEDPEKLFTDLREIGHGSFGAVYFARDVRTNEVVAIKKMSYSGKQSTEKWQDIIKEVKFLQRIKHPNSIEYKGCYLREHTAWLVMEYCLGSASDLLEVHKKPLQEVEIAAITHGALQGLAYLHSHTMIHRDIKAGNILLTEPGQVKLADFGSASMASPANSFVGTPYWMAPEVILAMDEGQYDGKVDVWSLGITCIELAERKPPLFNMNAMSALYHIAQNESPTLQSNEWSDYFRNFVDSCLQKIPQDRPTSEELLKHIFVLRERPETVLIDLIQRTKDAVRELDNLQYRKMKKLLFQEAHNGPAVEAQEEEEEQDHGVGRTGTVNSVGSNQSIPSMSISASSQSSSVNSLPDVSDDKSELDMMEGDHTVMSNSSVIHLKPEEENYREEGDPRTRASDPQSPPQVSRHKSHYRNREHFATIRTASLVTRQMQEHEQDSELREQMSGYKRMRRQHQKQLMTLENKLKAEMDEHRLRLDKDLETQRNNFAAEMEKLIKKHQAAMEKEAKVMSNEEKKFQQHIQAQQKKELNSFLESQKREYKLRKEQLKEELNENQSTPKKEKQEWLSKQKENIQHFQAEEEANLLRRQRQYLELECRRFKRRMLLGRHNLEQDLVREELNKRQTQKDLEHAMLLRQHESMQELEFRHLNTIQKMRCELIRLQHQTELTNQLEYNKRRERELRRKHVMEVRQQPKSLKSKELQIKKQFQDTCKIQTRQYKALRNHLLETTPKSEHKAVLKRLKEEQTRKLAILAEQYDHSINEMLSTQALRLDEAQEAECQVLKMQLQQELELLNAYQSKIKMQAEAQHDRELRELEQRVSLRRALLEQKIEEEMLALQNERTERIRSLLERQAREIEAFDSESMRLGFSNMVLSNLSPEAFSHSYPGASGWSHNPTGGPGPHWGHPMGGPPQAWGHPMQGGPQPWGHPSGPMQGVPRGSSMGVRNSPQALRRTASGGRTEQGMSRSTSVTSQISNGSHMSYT
Sequence of NUAK family SNF1-like kinase 1 (Homo sapiens) (O60285 whole entry): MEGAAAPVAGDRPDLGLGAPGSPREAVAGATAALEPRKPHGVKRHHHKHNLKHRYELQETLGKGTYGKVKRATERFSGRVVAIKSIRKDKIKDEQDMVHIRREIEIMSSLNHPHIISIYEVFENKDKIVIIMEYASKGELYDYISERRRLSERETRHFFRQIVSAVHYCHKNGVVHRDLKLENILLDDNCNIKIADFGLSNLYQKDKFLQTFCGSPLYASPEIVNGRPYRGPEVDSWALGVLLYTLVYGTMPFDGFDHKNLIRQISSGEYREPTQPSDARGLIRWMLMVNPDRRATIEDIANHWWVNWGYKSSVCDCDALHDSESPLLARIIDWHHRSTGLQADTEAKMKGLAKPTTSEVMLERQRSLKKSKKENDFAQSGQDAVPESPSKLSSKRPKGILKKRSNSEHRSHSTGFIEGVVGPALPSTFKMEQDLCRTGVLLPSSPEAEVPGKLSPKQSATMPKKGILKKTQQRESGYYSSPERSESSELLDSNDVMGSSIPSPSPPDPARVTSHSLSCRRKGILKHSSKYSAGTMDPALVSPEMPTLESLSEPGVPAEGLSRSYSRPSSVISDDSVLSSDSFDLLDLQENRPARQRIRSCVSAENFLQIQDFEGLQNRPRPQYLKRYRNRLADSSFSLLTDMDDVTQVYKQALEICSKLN
Sequence of Serine/threonine-protein kinase 4 (Homo sapiens) (Q13043 whole entry): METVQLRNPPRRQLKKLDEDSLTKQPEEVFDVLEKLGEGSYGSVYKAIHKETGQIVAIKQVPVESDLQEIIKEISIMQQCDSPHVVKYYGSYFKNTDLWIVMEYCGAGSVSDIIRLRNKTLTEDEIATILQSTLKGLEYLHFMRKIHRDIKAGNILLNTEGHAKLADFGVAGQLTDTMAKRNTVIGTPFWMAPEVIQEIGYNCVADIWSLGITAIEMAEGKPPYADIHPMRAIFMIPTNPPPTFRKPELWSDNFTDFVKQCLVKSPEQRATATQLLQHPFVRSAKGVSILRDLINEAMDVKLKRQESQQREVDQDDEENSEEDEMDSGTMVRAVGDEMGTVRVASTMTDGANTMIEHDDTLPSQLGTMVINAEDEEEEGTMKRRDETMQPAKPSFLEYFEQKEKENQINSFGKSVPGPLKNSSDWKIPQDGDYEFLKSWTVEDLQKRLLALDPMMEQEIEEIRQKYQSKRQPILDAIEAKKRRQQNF
Sequence of Testis-specific serine/threonine-protein kinase 2 (Homo sapiens) (Q96PF2 whole entry, the tested form may be a part): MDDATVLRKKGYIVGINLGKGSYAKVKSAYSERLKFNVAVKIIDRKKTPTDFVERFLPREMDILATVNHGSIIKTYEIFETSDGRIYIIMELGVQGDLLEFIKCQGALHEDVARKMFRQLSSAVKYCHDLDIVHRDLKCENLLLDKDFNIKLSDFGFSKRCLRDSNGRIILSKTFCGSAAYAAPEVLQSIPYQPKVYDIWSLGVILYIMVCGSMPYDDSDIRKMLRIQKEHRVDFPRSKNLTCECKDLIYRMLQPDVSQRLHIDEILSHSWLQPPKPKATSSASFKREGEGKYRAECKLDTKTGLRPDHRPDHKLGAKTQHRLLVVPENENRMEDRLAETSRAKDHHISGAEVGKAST
Sequence of cAMP-dependent protein kinase catalytic subunit PRKX (Homo sapiens) (P51817 whole entry): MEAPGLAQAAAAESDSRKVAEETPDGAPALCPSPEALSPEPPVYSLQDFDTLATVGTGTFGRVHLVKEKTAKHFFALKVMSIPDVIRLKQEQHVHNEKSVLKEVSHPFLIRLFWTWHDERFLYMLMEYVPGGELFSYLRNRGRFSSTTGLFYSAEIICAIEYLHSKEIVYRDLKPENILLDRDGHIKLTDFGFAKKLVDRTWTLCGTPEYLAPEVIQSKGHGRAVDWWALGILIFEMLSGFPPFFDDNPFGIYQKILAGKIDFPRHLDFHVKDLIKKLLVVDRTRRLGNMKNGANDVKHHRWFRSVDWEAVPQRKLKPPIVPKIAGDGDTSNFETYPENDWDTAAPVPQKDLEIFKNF

C[C@@H](c1ccccc1)n1nnc2cnc3ccc(-c4cnc5[nH]ccc5c4)cc3c21
Activity [1]: 73%
Activity [2]: 8%
Activity [3]: 42%
Activity [4]: 66%
Activity [5]: 63%
Activity [6]: 34%
Activity [7]: 92%
Activity [8]: 81%
Activity [9]: 110%
fold change (FC) (A549): 13.5
Activity [10]: 91%
Activity [11]: 22%
Activity [12]: 73%
Activity [13]: 97%
Activity [14]: 57%
Activity [15]: 18%
Activity [16]: 100%
Activity [17]: 86%
Activity [18]: 74%
Activity [19]: 73%

From ChEMBL document CHEMBL4334471, “Discovery of 1,8-disubstituted-[1,2,3]triazolo[4,5-c]quinoline derivatives as a new class of Hippo signaling pathway inhibitors” (Bioorg Med Chem Lett, 2019)
